The list is not random: actives were taken first. Their share in the collection is about 1.7%.
CAL PDZ FP-1 = CAL PDZ peptide-binding inhibitors, primary screen, biochemical, fluorescence polarization, Cer-tagged CAL PDZ, HTS. hit rate 0.02% among 330,000. purified CAL PDZ, TMR-peptide fluorescence polarization, 1 h. inhibition, % at 20 µM. Golgi-associated PDZ and coiled-coil motif-containing protein (Homo sapiens), Q9HD26;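 active = highest replicate inhibition of at least 40%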;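 also: plate controls were DMSO neutral control wells for no effect and unlabeled competitor peptide control wells for full effect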
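Read-out basis: mP drop reported as inhibition | Assay system: Tagged CAL PDZ protein CerCALP, purified | Benchmarks: Unlabelled peptide for full inhibition, DMSO wells as neutral | Schedule: 1 h incubation at room temperature before polarization reading | Buffer or medium: Sodium phosphate/NaCl buffer pH 7.4 with TCEP, IgG, Thesit | Doses: Single point, 20 µM | Measured by: Fluorescence polarization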
CAL PDZ FP-2 = untagged CAL PDZ binding inhibitors, primary screen, biochemical, fluorescence polarization, HTS. Golgi-associated PDZ and coiled-coil motif-containing protein (Homo sapiens), Q9HD26. hit rate 0.92% among 300,000. inhibition, % at 24.9 µM. purified CAL PDZ, TMR-peptide fluorescence polarization, 1 h. AID 602252, 2012;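 active = mean inhibition of at least 30% with at least half of replicates also reaching 30%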;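 also: 0% = DMSO neutral control and 100% = excess unlabeled competitor peptide PRC23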
ARNT-TACC3 inh = disruptors of ARNT/TACC3 protein interaction, primary screen, biochemical, AlphaScreen, single concentration; Transforming acidic coiled-coil-containing protein 3 (Homo sapiens), Q9Y6A5; AlphaScreen His-ARNT PAS-B/GST-TACC3 binding, luminescence; TACC3 fragment carries E629A point mutation; inhibition, % at 9.99 µM; hit rate 0.66% among 390,000; AID 623870, 2012;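 active = mean inhibition of replicates at least 50% and at least half of replicates each reaching 50%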;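 also: 0% = complete ARNT plus TACC3 wells and 100% = ARNT alone without TACC3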
CFTR F508del cor = F508del CFTR correction, initial screen, CFBE line, single point; activity (quench increase), % at 7.58 µM; hit rate 0.36% among 350,000; CFBE cells, YFP halide quenching; stimulated with forskolin plus potentiator P3; % fluorescence drop versus neutral controls;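 active = mean added fluorescence quench of at least 8% versus neutral control, with both replicates also reaching 8%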;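 also: cells transiently co-express mutant CFTR-F508del with the halide-sensitive YFP; corrector assay measuring rescue of mutant channel to the surface after 24 h compound exposure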
PGC1a acetyl inh = inhibitors of PGC1a acetylation signal, primary screen, cell-based, U2OS, AlphaScreen, inhibitor mode | AlphaScreen anti-acetyl-lysine; with virally co-expressed GCN5 acetyltransferase | inhibition, % at 15.6 µM | hit rate 0.17% among 350,000 | AID 651687, 2012;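 active = every replicate shows inhibition of at least 40%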;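 also: 0% = neutral control wells and 100% = positive control wells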
miR-122 sensor = miR-122 Renilla sensor signal increase in Huh7, primary screen, miR-122 inhibitor project, cell-based, single point, plate reader | Huh7 miR-122 Renilla luciferase sensor, 48 h; neutral wells = 0, positive control = 100 | hit rate 0.3% among 340,000 | activation (reporter increase), % at 12.5 µM | AID 602342, 2012;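 active = mean replicate activation score at least 90 and every replicate individually at or above 90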;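 also: higher luciferase means less miR-122 activity so hits act as miR-122 inhibitors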
Starred values were filed as active, the others as inactive; . = not tested or not shown; + = active, no number; ! = a repeat was not active; [ ] = another dose, or the depositor's remark.

SMILES | CAL PDZ FP-1 | CAL PDZ FP-2 | ARNT-TACC3 inh | CFTR F508del cor | PGC1a acetyl inh | miR-122 sensor
O=C(O)Cc1sc(Nc2cccc3ccccc23)nc1-c1ccc(Cl)cc1 | . | 61.8* | -31.4 | 1.5 | -11.2 | .
O=C(NCc1ccccn1)c1c(Cl)cccc1Cl | -0.1 | . | -1.6 | . | -1.7 | -2.2
CN(c1cccc(NS(=O)(=O)c2cccs2)c1)S(C)(=O)=O | 0.1 | -0.7 | -2.1 | . | 50.7* | 5.5
COCC(=O)Nc1ccc2c(c1)[C@@H]1C[C@H](CC(=O)N3CCN(C)CC3)O[C@@H](CO)[C@@H]1O2 | . | . | -5.3 | -0.5 | 8.4 | -3.4[16.7 µM]
CCCNC(=O)C[C@H]1C[C@@H]2c3cc(NC(=O)Nc4ccccc4)ccc3O[C@@H]2[C@H](CO)O1 | . | . | -6.2 | 0.5 | 27.2 | 2.0[16.7 µM]
COC(=O)c1ccc(CS(=O)(=O)c2ccc(F)cc2)o1 | 1.6 | 3.2 | -5.6 | 9.5* | 4.1 | -2.1
COc1ccc2c3c([nH]c2c1)[C@H](CO)N(Cc1ccccc1F)CC31CN(S(C)(=O)=O)C1 | . | . | . | -0.5 | 18.5 | .
CCCn1c(CN2CCN(C(=O)OCC)CC2)nc2cc(NC(=O)CC)ccc21 | 0.4 | -3.7 | 0.6 | 8.6* | 8.8 | 40.7
O=C(/C=C/c1ccco1)NC(=S)Nc1cccc(-c2nc3ccccc3o2)c1 | -1.2 | -9.3 | . | . | -2.4 | 130.5*
O=C(O)C1CC=CCC1C(=O)NCCCCc1ccccc1 (stereo unspecified) | -1.1 | 81.9* | 2.8 | -1.3 | -3.7 | .
Cc1noc(C)c1S(=O)(=O)Nc1ccc2c(c1)C(=O)N([C@@H](C)CO)C[C@H](C)[C@@H](CN(C)C(=O)Nc1ccc3c(c1)OCO3)OCCCC[C@H](C)O2 | . | . | 4.5 | 0.3 | 7.9 | -6.1[16.7 µM]
CCCC(=O)Nc1ccc2c(c1)C(=O)N(C)C[C@H](OC)[C@H](C)CN(C(=O)c1ccccc1F)[C@H](C)CO2 | . | . | -2.2 | -2.7 | -1.8 | 4.7[16.7 µM]
C[C@@H]1CN([C@@H](C)CO)C(=O)c2cc(NC(=O)Cc3cn(C)c4ccccc34)ccc2O[C@@H]1CN(C)Cc1ccc(Cl)c(Cl)c1 | . | . | 20.1 | 4.4 | 5.4 | -3.1[16.7 µM]
CN1CCN(C(=O)C[C@H]2C[C@H]3c4cc(NC(=O)NC5CCCC5)ccc4O[C@H]3[C@@H](CO)O2)CC1 | . | . | -2.4 | 0.7 | -8.2 | 1.5[16.7 µM]
O=C(Cc1ccccc1)N/N=C/c1ccccn1 | -1.1 | -0.3 | . | . | -10.3 | -4.0
CN(C)CC(=O)N1CCCCN2[C@@H](CO)[C@@H](c3ccc(/C=C/c4ccccc4)cc3)[C@@H]2C1 | . | . | 22.6 | -8.1 | -26.8 | -32.1[16.7 µM]
O=C(C[C@@H]1CC[C@@H](NC(=O)c2ccncc2)[C@H](CO)O1)NCC1CCCCC1 | . | . | -6.7 | 2.4 | -1.4 | 2.9[16.7 µM]
Cc1ccc(-c2nn(CC(=O)NCc3cc(-c4nn(C)c(=O)c5ccccc45)ccc3C)c(=O)c3ccccc23)cc1 | . | 39.9* | 1.0 | . | -12.6 | -13.1
COc1ccc(-c2cnc3c(c2)C(=O)N([C@@H](C)CO)C[C@@H](C)[C@H](CN(C)C(=O)C2CC2)O3)cc1 | . | . | . | 1.3 | . | 12.7[16.7 µM]
CC(C)(C)C(=O)Nc1ccnn1C1CCN(C(=O)c2ccc(Cl)cc2F)CC1 | -0.2 | 44.4* | -2.2 | -1.2 | 1.8 | -10.9
Cc1ccccc1NC1=C/C(=N\S(=O)(=O)c2cccs2)c2ccccc2C1=O | 1.6 | 1.2 | 16.3 | . | 88.0* | -59.7
COc1ccc2nc(N3CCCC(C(=O)NCCCN4CCN(C)CC4)C3)sc2c1 (stereo unspecified) | -1.8 | 0.1 | 4.5 | . | 70.2* | 2.5
Cc1c(C)c2c(OCC(=O)N3CCC(C(=O)NCC(C)C)CC3)cc3c(c2oc1=O)CCC(C)(C)O3 | -2.5 | 4.2 | . | . | -20.9 | 4.3
O=C(C[C@@H]1C=C[C@H](NC(=O)Cc2ccccn2)[C@@H](CO)O1)NCCc1ccncc1 | . | . | 47.2* | -1.0 | -1.3 | .
O=C(Nc1ccc(N2CCCC2)cc1)C(Cl)c1ccccc1 (stereo unspecified) | -2.1 | -1.9 | + | . | 10.8 | 53.8
SMILES | CAL PDZ FP-1 | CAL PDZ FP-2 | ARNT-TACC3 inh | CFTR F508del cor | PGC1a acetyl inh | miR-122 sensor
N#Cc1cnn2c1nc(N1CCCCC1)c1ccccc12 | -0.1 | -4.9 | -25.3 | . | -7.9 | 133.8*
C[C@H](CO)N1C[C@H](C)[C@@H](CN(C)Cc2ccc(Cl)c(Cl)c2)Oc2c(NC(=O)NC3CCCCC3)cccc2C1=O | . | . | 1.5 | 1.1 | -1.0 | 35.3[16.7 µM]
CC(C)NC(=O)Nc1ccc2c(c1)C(=O)N([C@@H](C)CO)C[C@@H](C)[C@H](CN(C)C(=O)C1CCCCC1)OCCCC[C@H](C)O2 | . | . | 45.8* | 1.3 | 7.3 | -1.7[16.7 µM]
CCc1cc(=O)oc2c(CNCc3ccc(OC)cc3OC)c(O)c(Cl)cc12 | -1.3 | -4.8 | -1.6 | -0.2 | -3.1 | -3.8
COc1cccc(-c2ccc(C3[C@@H]4CN(Cc5cccc(F)c5)C[C@H]3N4)cc2)c1 (stereo partly specified) | . | . | . | 1.8 | 97.5*! | .
O=C(NC[C@H]1CC[C@@H]2[C@@H](CN2S(=O)(=O)c2ccccc2[N+](=O)[O-])O1)C1CCCC1 | . | . | . | 3.0 | . | .
O=c1[nH]c(-c2ccccn2)nc(C(F)(F)F)c1Br | 0.1 | 1.3 | 62.9* | -3.8 | 2.9 | 5.4
Cc1nnc2sc(SCC(=O)Nc3cccc(Cl)c3)nn2c1=O | 12.3 | 99.5* | 64.7* | 2.4 | -9.6 | .
CO[C@H]1CN(C)C(=O)c2cc(NC(C)=O)ccc2OC[C@H](C)N(C(=O)c2ccncc2)C[C@@H]1C | . | . | 8.6 | -0.8 | 4.2 | -2.1[16.7 µM]
CCOc1cc(S(=O)(=O)NCCc2ccccc2C)c(OCC)cc1-n1cnnn1 | -4.2 | -2.6 | -0.9 | . | -12.1 | 125.6*
C[C@@H]1CN([C@@H](C)CO)C(=O)c2cc(NS(=O)(=O)c3cn(C)cn3)ccc2O[C@@H](C)CCCCO[C@H]1CN(C)C(=O)Cc1ccccc1 | . | . | 8.9 | -3.1 | -5.0 | -0.5[16.7 µM]
C[C@@H]1CCCCO[C@H](CN(C)Cc2ccc(C(=O)Nc3ccccc3N)cc2)[C@@H](C)CN([C@@H](C)CO)C(=O)c2cc(NS(=O)(=O)c3ccc(Cl)cc3)ccc2O1 | . | . | 34.8 | 1.3 | 1.7 | 39.1[16.7 µM]
COc1ccc(NC(=O)Nc2ccc3c(c2)CC(=O)N([C@@H](C)CO)C[C@@H](C)[C@H](CN(C)C(=O)NC(C)C)O3)cc1 | . | . | -0.6 | 0.8 | 11.0 | 101.0*[16.7 µM]
O=C(NCCCN1CCOCC1)C(=O)N/N=C/c1ccccc1O | -2.5 | -3.1 | 68.9* | 3.0 | 8.9 | .
Cc1ccc(S(=O)(=O)N(C)C[C@H]2OCCCC[C@H](C)Oc3ccc(NS(C)(=O)=O)cc3C(=O)N([C@@H](C)CO)C[C@@H]2C)cc1 | . | . | -5.5 | -1.0 | 5.8 | 3.1[16.7 µM]
CCCn1ncc(CN2CCC(n3nccc3NC(=O)c3ccccc3OC)CC2)c1C | 0.0 | -2.5 | -11.0 | 2.5 | 3.0 | -6.3
CC(=NNC(=S)N1CCN(C2CCCCCC2)CC1)c1ccccn1 | -0.1 | -4.1 | 76.6* | 5.1 | 14.4 | 4.3

Source: PubChem BioAssay
